This series can be described thus: Toxicity liver stage against HepG2, at 10uM. In kind it is cell-based. On the set-up: test concentration 10 uM, cell line HepG2-A16-CD81EGFP. Particulars: human, HepG2-A16-CD81EGFP cells; read-out: INHIBITION
The method, boiled down:
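Uninfected HepG2-A16-CD81EGFP cells, 3 × 10^3 per well, 1536-well, plated on prespotted compound at 10 μM final, parasite-free screening media added to match infected plates; puromycin 10 μM positive, DMSO 0.5% negative; run in parallel with 48 h PbLuc assay at 37 °C, 5% CO2; viability by CellTiter-Glo luminescence, normalized to controls.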
As to `CN(Cc1ccccc1)C(=O)c1nc(S(C)(=O)=O)n2ccccc12`, the cytotoxicity at 10 µM is -7.36%.

Turning to `CCc1cc(CN(C)C(=O)CN2CC(Cc3ccccc3)CC2=O)on1` (centres undefined), the cytotoxicity at 10 µM was -0.28%.

Take `CCN1C(=O)C(c2ccccc2)CC12CCN(CCO)CC2` (centres undefined): the cytotoxicity at 10 µM came out at 1.26%.

As for `Cc1cc(C(=O)N(C)CCCn2cccn2)nc(N)n1`, the cytotoxicity at 10 µM was -7.04%.

Regarding `N#Cc1cn(CCCN2CCc3ccccc3C2)c(=O)[nH]c1=O`, the cytotoxicity at 10 µM stood at 2.72%.

On to `CN(c1ccc(C(=O)NCCN2CCOCC2)c(Cl)c1)S(C)(=O)=O`, for which the cytotoxicity at 10 µM is -11.1%.

Regarding `CO[C@@H]1CC[C@H]2[C@H]1OCCN2Cc1ccc(F)cc1`, the cytotoxicity at 10 µM was determined as 1.82%.

In the case of `COc1ccc(CNC(=O)Nc2ccc(S(=O)(=O)C(F)F)cc2)cc1`, the cytotoxicity at 10 µM worked out at 33.6%.

With `COCC(C)N(C)C(=O)CCc1c(C)nc2c(C#N)cnn2c1C` (centres undefined), the cytotoxicity at 10 µM was -43.3%.

As for `Cc1nc(-c2cccnc2)ncc1C(=O)N1CCCCC(N)C1` (centres undefined), the cytotoxicity at 10 µM was determined as 7.57%.

As for `CCCC1CCCN(C(=O)Nc2ccnc(C(=O)N(C)C)c2)CC1` (centres undefined), the cytotoxicity at 10 µM was found to be 9.58%.

For the molecule `Cn1ccnc1CN1CCN2C[C@H](OCc3ccccc3)C[C@H]2C1`, the cytotoxicity at 10 µM stood at 9.37%.

Turning to `Cn1nnnc1SCCNC(=O)c1cccc2ccnn12`, the cytotoxicity at 10 µM was -59.1%.

Turning to `c1cc(-c2c[nH]c([C@@H]3COCCN3Cc3ncc[nH]3)n2)ccn1`, the cytotoxicity at 10 µM stood at 4.99%.

Take `Cc1cc(C(=O)N2CCOC(c3nc(C(C)C)n[nH]3)C2)no1` (centres undefined): the cytotoxicity at 10 µM was -5.13%.

For `CCN(CC)C(=O)CN(C)Cc1nc2c(cnn2C)c(=O)[nH]1`, the cytotoxicity at 10 µM is -0.958%.

For `O=C(c1csc(I)c1)N1CCc2c(ncn2C2CC2)C1`, the cytotoxicity at 10 µM stood at 7.21%.

For `CC(C)CCNC(=O)C(c1cccc(F)c1)N(C)C` (centres undefined), the cytotoxicity at 10 µM is -5.77%.

`Cc1ccc([C@@H]2CN(C(=O)c3csc(C)n3)C[C@H]2NC(=O)C2CC2)cc1`: the cytotoxicity at 10 µM was -5.99%.

`CC(=O)NC[C@@H]1C=C(C)[C@H](CC(=O)NCCN(C)C)C[C@H]1C(C)C`: the cytotoxicity at 10 µM turned out to be 0.939%.

As for `Cc1nc(C)n(CC2CCCN2Cc2cccc3c2OCCO3)n1` (centres undefined), the cytotoxicity at 10 µM is -3.33%.

`CC(=O)N1CCOC[C@H](OCC(=O)N(C)C)C1`: the cytotoxicity at 10 µM is -1.13%.

With `CN(C)S(=O)(=O)N1CCCC(c2cccc(Cc3ccccc3F)n2)C1` (centres undefined), the cytotoxicity at 10 µM was 40.4%.

`O=c1cc2c(nn1CN1CCC(c3ccccc3)CC1)CCC2`: the cytotoxicity at 10 µM was -8.49%.

For the molecule `COc1cc(NCC(c2ccccn2)N(C)C)ncn1` (centres undefined), the cytotoxicity at 10 µM is -57.4%.

For `Cn1cnc(S(=O)(=O)NCC2CCN(C(=O)Oc3ccccc3)CC2)c1`, the cytotoxicity at 10 µM is -11.1%.

`Cn1cc(CC2CC(=O)N(Cc3ccc(OC(F)F)cc3)C2=O)cn1` (centres undefined): the cytotoxicity at 10 µM was 6.6%.

In the case of `c1cnc(-c2nc(CN3CCCC(Cn4cncn4)C3)cs2)nc1` (centres undefined), the cytotoxicity at 10 µM is -7.91%.

In the case of `Cc1cc(Cc2ccc(S(=O)(=O)N3CCSCC3)cc2)c(=O)[nH]n1`, the cytotoxicity at 10 µM is -10%.

As for `Cc1ncc(CNCC(C)O)c2cc(C(=O)c3ccc(Br)cc3)oc12` (centres undefined), the cytotoxicity at 10 µM came out at 1.39%.

Turning to `CS(=O)(=O)CCN1CCCC1c1noc(C2CC2)n1` (centres undefined), the cytotoxicity at 10 µM is -6.82%.

`COc1ccccc1NC(=O)NC(C)c1nc[nH]n1` (centres undefined): the cytotoxicity at 10 µM is 2.8%.

For the molecule `CC(NC(=O)NC1CCN(Cc2ccccn2)CC1)c1nncn1C` (centres undefined), the cytotoxicity at 10 µM was 0.335%.

Regarding `CC(NC(=O)N(C)Cc1ccncc1)c1nncn1C` (centres undefined), the cytotoxicity at 10 µM is 2.57%.

For `CN(C)c1ccccc1CN1CCCC(N2CCCC2=O)C1` (centres undefined), the cytotoxicity at 10 µM was -9.13%.

With `NC(=O)C1CCN(C(=O)c2ccn(-c3ccc(F)cc3)n2)C1` (centres undefined), the cytotoxicity at 10 µM was -6.02%.

In the case of `CS(=O)(=O)N1CCOCC12CCN(Cc1ccoc1)CC2`, the cytotoxicity at 10 µM was determined as 7.81%.

Regarding `CNC(=O)c1cn[nH]c1C1(C)CCCN(Cc2ccccc2OC)C1` (centres undefined), the cytotoxicity at 10 µM came to 0.353%.

With `O=C(NCCc1ccccc1)c1cccc(S(=O)(=O)NC2CCOC2)c1` (centres undefined), the cytotoxicity at 10 µM is 3.52%.

In the case of `Cc1nnc([C@@H]2CC[C@@H]3[C@@H](CCN3S(=O)(=O)c3cccnc3)O2)o1`, the cytotoxicity at 10 µM was determined as 0.462%.

Turning to `O=S(=O)(NC[C@H]1C[C@@H]2CCN1C[C@@H]2CN1CCCCC1)c1ccccc1`, the cytotoxicity at 10 µM was -4.32%.

For `Cc1ccc(N2C[C@@H]3CN(C(=O)c4ccccc4)CCO[C@@H]3C2)nn1`, the cytotoxicity at 10 µM is -5.52%.

Regarding `O=C(NCC(O)c1ccsc1)c1sccc1OC(F)F` (centres undefined), the cytotoxicity at 10 µM was -16%.

Consider `Cn1cc(N2CC3(CCN(CC4CC4)C3)CC2=O)cn1` (centres undefined), for which the cytotoxicity at 10 µM worked out at 1.84%.

`CCOCCn1nc(C)cc1C(=O)N(C)Cc1cccc2ncccc12`: the cytotoxicity at 10 µM turned out to be 4.2%.

Consider `CCN(CC)CC[C@H]1CN(C(=O)C(C)(C)C)CC[C@H]1CC(=O)O`, for which the cytotoxicity at 10 µM came out at 0.0915%.

As to `CN(CC(O)C(F)(F)F)C(=O)Nc1cccc(Cn2cccn2)c1` (centres undefined), the cytotoxicity at 10 µM was 5.79%.

Take `O=C(c1ccncc1F)N1CC2CC1(C(=O)N1CCCC1)C2`: the cytotoxicity at 10 µM is -2.51%.

Turning to `N#Cc1ccc(OC2CCN(C(=O)c3ccccc3Cl)CC2)nc1`, the cytotoxicity at 10 µM stood at 3.93%.

With `CCSc1ncc(CN2CCN(c3ncc(C)c(N)n3)CC2)cn1`, the cytotoxicity at 10 µM was -4.65%.

For `CC(C)CN1CCS(=O)(=O)[C@@H]2CCN(S(=O)(=O)N(C)C)CC[C@@H]21`, the cytotoxicity at 10 µM stood at 7.25%.

In the case of `CCN1CC2(CC1=O)CN(C(=O)N(C)C)CCN(S(C)(=O)=O)C2` (centres undefined), the cytotoxicity at 10 µM was -0.757%.

Regarding `Cc1ccc(CN(C(=O)NCC(c2cccs2)N(C)C)C2CC2)o1` (centres undefined), the cytotoxicity at 10 µM was -4.24%.

Consider `O=S(=O)(c1cnccc1N1CCN(CCO)CC1)N1CCCCC1`, for which the cytotoxicity at 10 µM came to 15.7%.

For the molecule `O=C1CC2(CCN(Cc3ccncc3)C2)CN1c1ccc2c(c1)OCO2` (centres undefined), the cytotoxicity at 10 µM is -74.1%.

As for `CC(C)(N)c1cn(C2CCN(c3ncccc3Cl)CC2)nn1`, the cytotoxicity at 10 µM is -48%.

As for `COc1ncccc1C(=O)N1CCCC1c1nc(-c2ccccc2)n[nH]1` (centres undefined), the cytotoxicity at 10 µM was -8.76%.

As for `Cc1noc(C)c1CN1C[C@@H](C(=O)O)[C@H](C(C)C)C1`, the cytotoxicity at 10 µM was 3.51%.

Consider `O=C(Nc1cccc(N2CCN(CC3CC3)CC2)c1)C1CCOC1` (centres undefined), for which the cytotoxicity at 10 µM was determined as 1.68%.

In the case of `COc1ccccc1C1(NCc2c(C)nc3c(C)cccn23)CCCC1`, the cytotoxicity at 10 µM was 15.2%.

In the case of `CC(C)c1nnc2n1CCN(C(=O)c1ccc(OCC3CC3)cc1)C2`, the cytotoxicity at 10 µM was -6.14%.

For the molecule `Cc1cc(C)n(Cc2cccc(C(=O)N(CCC#N)CCC#N)c2)n1`, the cytotoxicity at 10 µM was found to be 13.1%.

Take `Cc1cnn(CC2CCCN2CC(=O)Nc2nncs2)c1` (centres undefined): the cytotoxicity at 10 µM was -2.03%.

Take `CCn1cc(-c2cc(C(F)F)nc3sc(C(N)=O)c(N)c23)c(C)n1`: the cytotoxicity at 10 µM came out at 3.04%.

Consider `CN(C)CCn1ccnc1C1CCCN(c2cc(N)ncn2)C1` (centres undefined), for which the cytotoxicity at 10 µM was -7.76%.

For the molecule `Cc1n[nH]c2c1C(c1cc(F)cc(F)c1)SCC(=O)N2` (centres undefined), the cytotoxicity at 10 µM is 2.03%.

Turning to `CCc1nc(C2CCCN2CCS(=O)(=O)c2ccccc2)no1` (centres undefined), the cytotoxicity at 10 µM was -8.1%.

On to `CCC1(CC)CC(=O)N(CC(O)c2cccc(Br)c2)C1=O` (centres undefined), for which the cytotoxicity at 10 µM was determined as 3.89%.

For `CC(CS(C)(=O)=O)N(C(=O)CCc1cccc(F)c1)C1CC1` (centres undefined), the cytotoxicity at 10 µM was -6.77%.

As for `CCc1cc(N[C@@H](CO)C(N)=O)n2nc(C)c(C)c2n1`, the cytotoxicity at 10 µM was -13.4%.

Regarding `CO[C@@H]1CN(c2ccccc2)S(=O)(=O)[C@@]12CCN(C(C)=O)C2`, the cytotoxicity at 10 µM was 6.07%.

Turning to `O=C(c1csnn1)N1CCCC(n2cncn2)C1` (centres undefined), the cytotoxicity at 10 µM was 5.81%.

Regarding `CC(CNC(=O)NCc1ccc2c(c1)OCO2)CC1(C)OCCO1` (centres undefined), the cytotoxicity at 10 µM is -6.78%.

Turning to `Cc1cnn(CC(C)NCc2ccc(C#N)cc2)c1` (centres undefined), the cytotoxicity at 10 µM is -11.8%.

As for `COCCCS(=O)(=O)N(Cc1cccc(C)c1)Cc1ccccn1`, the cytotoxicity at 10 µM was determined as 2.47%.

As to `CCOc1ccc(C2c3c(N)nc(SC)nc3N=C3COC(=O)C32)cc1` (centres undefined), the cytotoxicity at 10 µM was determined as 30%.

For the molecule `Cc1cc(C)cc(NS(=O)(=O)c2cc3c(c(C(=O)O)c2)OCCO3)c1`, the cytotoxicity at 10 µM came out at 0.289%.

With `O=C(c1ccccn1)N1C[C@H]2CC[C@@H](C1)N(C(=O)CCc1cccs1)C2`, the cytotoxicity at 10 µM is -9%.

Regarding `Cc1cc(C)n(CC2CN(CC(=O)NC3(C#N)CCCC3)CCO2)n1` (centres undefined), the cytotoxicity at 10 µM was -2.49%.

In the case of `Cc1nnc2n1CCN(C(C)c1nnc(-c3cccs3)o1)C2` (centres undefined), the cytotoxicity at 10 µM was -11.2%.

Take `CCc1nc(C2CCCN(C(=O)c3ccc(O)nc3)C2)no1` (centres undefined): the cytotoxicity at 10 µM was -11.7%.

Consider `COC1CCN(C(=O)CC2CCCC2)CC(=O)N(C)c2ccccc21` (centres undefined), for which the cytotoxicity at 10 µM is -3.09%.

For `NC(=O)Cc1ccc(NC(=O)C2CCOCC2)cc1`, the cytotoxicity at 10 µM is -1.2%.

Regarding `O=C(O)c1cc(S(=O)(=O)N2CCOc3ccccc32)ccc1Br`, the cytotoxicity at 10 µM is -3.39%.

In the case of `CNC(=O)CN(C)C(=O)c1cc(Cl)c(I)cc1OC`, the cytotoxicity at 10 µM was 13.8%.

Consider `Cn1cc(C(=O)NCc2cncc3c2CCN(S(C)(=O)=O)C3)cn1`, for which the cytotoxicity at 10 µM was -105%.

Regarding `COCc1noc(C2(c3ccc(Br)cc3)CCOCC2)n1`, the cytotoxicity at 10 µM was -9.61%.

`Cc1cn(CC(=O)Nc2cc(C(C)C)nn2C)cn1`: the cytotoxicity at 10 µM stood at 5.44%.

`CC(C)c1nc2c(n1C)CCN(Cc1nc(-c3ccsc3)no1)C2`: the cytotoxicity at 10 µM was -6.46%.

`c1ccc(CN2CC[C@H]3CO[C@H](CNc4ncccn4)[C@H]3C2)nc1`: the cytotoxicity at 10 µM is -9.63%.

Consider `CC(C)c1nnc2n1CCN(C(=O)c1ccc(N(C)C)nn1)C2`, for which the cytotoxicity at 10 µM was -9.86%.

As for `O=C1CC2(CCN(S(=O)(=O)c3cccs3)C2)CN1c1cccc(F)c1` (centres undefined), the cytotoxicity at 10 µM is -1.51%.

On to `CN(C)c1cccc(C(=O)N2C[C@@H]3CC[C@H]2CN(C(=O)C2CCC2)C3)c1`, for which the cytotoxicity at 10 µM was -0.69%.

For the molecule `COC(=O)C(c1cc(F)ccc1F)N(C)C(=O)c1ccccn1` (centres undefined), the cytotoxicity at 10 µM is -2.72%.

For the origin of these results see ChEMBL document CHEMBL4513216, “Probing the Open Global Health Chemical Diversity Library for Multistage-Active Starting Points for Next-Generation Antimalarials” (ACS Infect Dis, 2020).
